# Active and inactive are the calls of the source.
# Tests used:
# [1] = target: T1, Sodium channel protein type 10 subunit alpha (Homo sapiens, UniProt Q9Y5Y9); assay: Inhibition of human Nav1.8 expressed in HEK293 cells assessed as reduction in blue fluorescent signal by VSP-FRET assay; assay type: cell-based
# Procedure, shortened: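 hNav1.8 stably expressed in an in-house HEK293 line; membrane-potential VSP-FRET read-out; IC50 from at least three tests on three separate assay runs.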
# [2] = Solubility of the compound at pH 7.2; assay type: physicochemical; conditions: buffer
# [3] = Plasma clearance in dog at 0.25 mg/kg, po; assay type: ADME, organism-based, Canis lupus familiaris
# [4] = target: Sodium channel protein type 3 subunit alpha (Homo sapiens, UniProt Q9NY46); assay: Inhibition of human Nav1.3 expressed in SHSY5Y cells by IonWorks Quattro selectivity assay; assay type: cell-based, SH-SY5Y
# [5] = Inhibition of Voltage gated sodium channel-mediated TTX-r current in rat DRG neurons by manual patch clamp electrophysiology; conditions: DRG neuron
# [6] = Oral bioavailability in dog at 0.25 mg/kg; assay type: ADME, organism-based, Canis lupus familiaris; conditions: in vivo
# [7] = target: T2, Sodium channel protein type 2 subunit alpha (Homo sapiens, UniProt Q99250); assay: Inhibition of human Nav1.2 expressed in SHSY5Y cells by IonWorks Quattro selectivity assay; assay type: cell-based, SH-SY5Y
# T2 sequence (Q99250 whole entry): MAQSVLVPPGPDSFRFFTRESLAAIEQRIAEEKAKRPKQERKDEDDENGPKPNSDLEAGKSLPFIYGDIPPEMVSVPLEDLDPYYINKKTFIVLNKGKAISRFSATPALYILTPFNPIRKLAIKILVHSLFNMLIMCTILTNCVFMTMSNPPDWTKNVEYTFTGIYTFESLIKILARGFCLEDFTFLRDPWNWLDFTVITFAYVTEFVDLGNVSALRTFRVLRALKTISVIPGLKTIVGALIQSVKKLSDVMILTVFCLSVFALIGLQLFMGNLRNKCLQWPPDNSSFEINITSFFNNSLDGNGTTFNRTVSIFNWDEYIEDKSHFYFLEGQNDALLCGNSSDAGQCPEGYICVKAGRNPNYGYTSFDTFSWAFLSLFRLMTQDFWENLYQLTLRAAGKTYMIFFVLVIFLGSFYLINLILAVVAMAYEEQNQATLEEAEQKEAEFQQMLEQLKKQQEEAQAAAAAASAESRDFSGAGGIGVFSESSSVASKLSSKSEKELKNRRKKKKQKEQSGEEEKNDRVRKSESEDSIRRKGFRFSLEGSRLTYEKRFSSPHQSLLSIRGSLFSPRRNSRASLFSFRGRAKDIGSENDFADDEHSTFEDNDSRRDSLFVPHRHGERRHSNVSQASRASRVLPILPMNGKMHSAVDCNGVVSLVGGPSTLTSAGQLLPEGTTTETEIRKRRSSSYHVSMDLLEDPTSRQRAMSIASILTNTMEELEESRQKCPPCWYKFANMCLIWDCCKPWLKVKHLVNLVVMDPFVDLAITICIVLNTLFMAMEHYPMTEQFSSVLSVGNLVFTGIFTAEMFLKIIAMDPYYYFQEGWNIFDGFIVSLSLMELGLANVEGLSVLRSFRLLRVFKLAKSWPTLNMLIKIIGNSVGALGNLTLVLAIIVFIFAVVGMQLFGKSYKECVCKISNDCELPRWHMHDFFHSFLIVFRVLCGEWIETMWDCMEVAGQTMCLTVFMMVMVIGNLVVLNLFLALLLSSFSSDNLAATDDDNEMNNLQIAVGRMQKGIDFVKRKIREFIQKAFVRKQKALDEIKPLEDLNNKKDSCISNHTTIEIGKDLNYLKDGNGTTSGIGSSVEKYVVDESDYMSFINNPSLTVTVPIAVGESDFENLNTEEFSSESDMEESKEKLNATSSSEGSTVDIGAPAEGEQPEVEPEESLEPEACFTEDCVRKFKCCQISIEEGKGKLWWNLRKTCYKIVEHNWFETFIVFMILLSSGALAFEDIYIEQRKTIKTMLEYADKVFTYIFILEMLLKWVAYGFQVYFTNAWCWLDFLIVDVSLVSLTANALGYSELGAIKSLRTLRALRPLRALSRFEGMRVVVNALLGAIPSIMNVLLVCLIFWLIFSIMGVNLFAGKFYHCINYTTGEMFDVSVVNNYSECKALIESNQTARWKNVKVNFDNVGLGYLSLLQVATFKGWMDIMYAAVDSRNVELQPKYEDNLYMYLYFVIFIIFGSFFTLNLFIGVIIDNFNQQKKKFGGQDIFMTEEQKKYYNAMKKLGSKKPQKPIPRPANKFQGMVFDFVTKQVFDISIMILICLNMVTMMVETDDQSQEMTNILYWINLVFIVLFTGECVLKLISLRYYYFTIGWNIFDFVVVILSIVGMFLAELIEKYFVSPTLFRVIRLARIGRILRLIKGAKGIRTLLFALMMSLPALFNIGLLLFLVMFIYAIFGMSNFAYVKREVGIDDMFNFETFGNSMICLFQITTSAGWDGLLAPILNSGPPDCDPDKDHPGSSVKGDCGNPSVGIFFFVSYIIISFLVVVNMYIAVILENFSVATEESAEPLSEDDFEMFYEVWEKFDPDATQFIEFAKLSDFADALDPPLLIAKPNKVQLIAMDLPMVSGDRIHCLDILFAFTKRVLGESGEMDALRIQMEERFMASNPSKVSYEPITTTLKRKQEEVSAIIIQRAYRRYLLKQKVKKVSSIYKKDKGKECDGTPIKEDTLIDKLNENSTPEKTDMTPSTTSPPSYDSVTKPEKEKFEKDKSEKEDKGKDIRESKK
# [8] = Plasma clearance in dog at 0.1 mg/kg, iv; assay type: ADME, organism-based, Canis lupus familiaris
# [9] = target: T3, Sodium channel protein type 9 subunit alpha (Homo sapiens, UniProt Q15858); assay: Inhibition of human Nav1.7 expressed in SHSY5Y cells by FRET assay; assay type: cell-based, SH-SY5Y
# T3 sequence (Q15858 whole entry): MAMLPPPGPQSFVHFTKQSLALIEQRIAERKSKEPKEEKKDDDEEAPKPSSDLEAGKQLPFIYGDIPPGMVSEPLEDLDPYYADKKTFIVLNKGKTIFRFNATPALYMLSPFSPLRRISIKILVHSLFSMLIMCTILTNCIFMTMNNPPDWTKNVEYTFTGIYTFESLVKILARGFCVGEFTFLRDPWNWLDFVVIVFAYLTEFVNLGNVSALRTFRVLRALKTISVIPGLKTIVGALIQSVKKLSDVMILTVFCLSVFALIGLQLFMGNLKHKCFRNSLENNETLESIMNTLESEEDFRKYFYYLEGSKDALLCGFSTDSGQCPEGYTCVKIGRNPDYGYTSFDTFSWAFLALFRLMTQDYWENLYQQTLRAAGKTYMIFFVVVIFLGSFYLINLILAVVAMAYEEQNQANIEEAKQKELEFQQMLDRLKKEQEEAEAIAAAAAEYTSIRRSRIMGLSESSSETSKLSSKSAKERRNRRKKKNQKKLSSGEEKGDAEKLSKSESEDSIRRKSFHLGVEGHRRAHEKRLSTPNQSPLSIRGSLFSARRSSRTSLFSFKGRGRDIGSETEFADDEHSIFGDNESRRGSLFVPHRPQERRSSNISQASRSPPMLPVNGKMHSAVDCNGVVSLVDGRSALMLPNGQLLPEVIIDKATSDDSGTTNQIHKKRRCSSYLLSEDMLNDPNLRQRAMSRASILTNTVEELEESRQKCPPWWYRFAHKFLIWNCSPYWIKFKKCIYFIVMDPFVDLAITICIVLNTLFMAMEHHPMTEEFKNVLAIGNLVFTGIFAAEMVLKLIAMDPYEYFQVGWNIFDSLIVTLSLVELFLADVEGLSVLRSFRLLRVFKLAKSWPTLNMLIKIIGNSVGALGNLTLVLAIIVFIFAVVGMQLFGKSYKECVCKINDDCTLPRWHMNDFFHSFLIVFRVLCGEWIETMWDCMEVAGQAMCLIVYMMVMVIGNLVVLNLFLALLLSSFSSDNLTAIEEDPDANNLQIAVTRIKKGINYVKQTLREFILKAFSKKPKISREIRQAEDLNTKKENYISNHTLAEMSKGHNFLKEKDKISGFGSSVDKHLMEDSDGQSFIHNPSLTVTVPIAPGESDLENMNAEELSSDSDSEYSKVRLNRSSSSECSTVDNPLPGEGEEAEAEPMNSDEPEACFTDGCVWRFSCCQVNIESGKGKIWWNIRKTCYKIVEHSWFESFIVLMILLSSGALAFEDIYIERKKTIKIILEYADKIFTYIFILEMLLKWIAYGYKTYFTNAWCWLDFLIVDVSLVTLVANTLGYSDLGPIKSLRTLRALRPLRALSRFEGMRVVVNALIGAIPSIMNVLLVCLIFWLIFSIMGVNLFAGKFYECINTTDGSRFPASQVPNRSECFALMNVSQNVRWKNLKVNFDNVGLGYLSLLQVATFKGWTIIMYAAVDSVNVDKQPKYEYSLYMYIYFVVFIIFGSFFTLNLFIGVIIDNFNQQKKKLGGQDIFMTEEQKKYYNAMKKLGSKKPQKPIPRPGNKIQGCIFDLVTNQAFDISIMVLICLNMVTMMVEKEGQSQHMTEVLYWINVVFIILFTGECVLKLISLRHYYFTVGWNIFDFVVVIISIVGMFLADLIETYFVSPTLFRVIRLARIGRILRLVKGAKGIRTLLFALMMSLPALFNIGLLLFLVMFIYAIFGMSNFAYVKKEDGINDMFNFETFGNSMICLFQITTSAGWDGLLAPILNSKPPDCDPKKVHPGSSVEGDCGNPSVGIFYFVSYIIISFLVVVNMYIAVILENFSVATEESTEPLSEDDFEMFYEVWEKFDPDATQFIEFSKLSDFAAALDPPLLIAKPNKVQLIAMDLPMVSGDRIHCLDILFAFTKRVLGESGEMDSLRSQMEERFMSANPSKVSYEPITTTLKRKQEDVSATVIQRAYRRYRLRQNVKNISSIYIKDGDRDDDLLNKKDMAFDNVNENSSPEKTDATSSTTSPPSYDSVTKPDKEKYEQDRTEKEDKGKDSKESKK
# [10] = target: Voltage-gated inwardly rectifying potassium channel KCNH2 (Homo sapiens, UniProt Q12809)
# Chain of Voltage-gated inwardly rectifying potassium channel KCNH2 (Q12809 whole entry): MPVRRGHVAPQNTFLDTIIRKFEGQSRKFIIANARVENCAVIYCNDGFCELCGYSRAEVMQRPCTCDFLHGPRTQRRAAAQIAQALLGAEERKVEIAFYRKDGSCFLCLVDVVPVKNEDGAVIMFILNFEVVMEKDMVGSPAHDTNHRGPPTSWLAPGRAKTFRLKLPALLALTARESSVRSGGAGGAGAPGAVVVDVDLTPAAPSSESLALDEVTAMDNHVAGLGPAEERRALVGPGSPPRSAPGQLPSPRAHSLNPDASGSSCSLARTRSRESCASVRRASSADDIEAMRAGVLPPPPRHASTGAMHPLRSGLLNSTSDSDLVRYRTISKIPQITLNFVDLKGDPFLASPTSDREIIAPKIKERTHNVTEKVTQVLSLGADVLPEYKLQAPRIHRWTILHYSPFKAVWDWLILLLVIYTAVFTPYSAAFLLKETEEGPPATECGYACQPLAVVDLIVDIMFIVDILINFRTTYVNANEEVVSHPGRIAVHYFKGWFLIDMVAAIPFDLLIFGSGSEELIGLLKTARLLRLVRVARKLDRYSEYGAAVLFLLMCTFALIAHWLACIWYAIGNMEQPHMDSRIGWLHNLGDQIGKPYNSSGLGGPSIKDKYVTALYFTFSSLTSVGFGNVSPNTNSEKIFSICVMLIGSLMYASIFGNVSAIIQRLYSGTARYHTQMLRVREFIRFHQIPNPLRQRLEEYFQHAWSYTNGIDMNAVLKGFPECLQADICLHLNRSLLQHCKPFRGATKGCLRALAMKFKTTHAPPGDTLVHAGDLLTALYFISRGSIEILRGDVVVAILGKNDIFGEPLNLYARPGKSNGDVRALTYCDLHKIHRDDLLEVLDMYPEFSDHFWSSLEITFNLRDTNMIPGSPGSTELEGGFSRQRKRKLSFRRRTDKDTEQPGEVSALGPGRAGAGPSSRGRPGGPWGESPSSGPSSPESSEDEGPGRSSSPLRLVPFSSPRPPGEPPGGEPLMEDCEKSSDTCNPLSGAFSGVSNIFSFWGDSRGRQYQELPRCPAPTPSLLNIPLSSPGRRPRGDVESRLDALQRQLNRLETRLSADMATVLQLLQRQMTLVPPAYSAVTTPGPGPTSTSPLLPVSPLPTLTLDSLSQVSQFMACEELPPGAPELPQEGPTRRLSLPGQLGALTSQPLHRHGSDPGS
# [11] = Tmax in dog at 0.25 mg/kg, po; assay type: ADME, organism-based, Canis lupus familiaris; conditions: in vivo
# Rattus norvegicus [12] = assay: Antallodynic effect in Sprague-Dawley rat tibial nerve transection-induced mechanical allodynia model assessed as 50% shift in paw withdrawal threshold in ipsilateral paw at 40 mg/kg, single dose after 1.5 hrs (reference value: 1.7 +/- 0.3 g); assay type: functional
# Procedure, shortened: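 Tibial nerve transection neuropathic pain model in rat; single dose of 40 mg/kg; 50% paw withdrawal threshold of ipsilateral hindpaw measured 1.5 h post-dose against pre-dose baseline; pregabalin 10 mg/kg as comparator; mean ± SEM, P < 0.05 significance.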
# [13] = target: T1, Sodium channel protein type 10 subunit alpha; assay: Inhibition of human Nav1.8/beta1 expressed in HEK293 cells by manual patch clamp electrophysiology; assay type: cell-based
# Procedure, shortened: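 Recombinantly expressed human Nav1.8 with β1 subunit, recorded by manual whole-cell patch clamp electrophysiology. Inhibition was measured at the channel's V0.5 of inactivation, and IC50 values were derived from these recordings, with the number of determinations (n) reported per compound.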
# [14] = Half life in dog at 0.1 mg/kg, iv; assay type: ADME, organism-based, Canis lupus familiaris; conditions: in vivo
# [15] = Volume of distribution in dog at 0.1 mg/kg, iv; assay type: ADME, organism-based, Canis lupus familiaris; conditions: in vivo
# [16] = Plasma clearance in rat at 1 mg/kg, iv; assay type: ADME, organism-based
# [17] = target: T3, Sodium channel protein type 9 subunit alpha; assay: Inhibition of human Nav1.7 expressed in HEK293 cells by IonWorks Quattro assay
# [18] = Plasma clearance in rat at 2 mg/kg, po; assay type: ADME, organism-based
# [19] = Unbound plasma concentration in Sprague-Dawley rat at 40 mg/kg single dose; assay type: ADME, organism-based
# [20] = target: Sodium channel protein type 1 subunit alpha (Homo sapiens, UniProt P35498); assay: Inhibition of human Nav1.1 expressed in HEK293 cells by IonWorks Quattro selectivity assay; assay type: cell-based
# [21] = Volume of distribution in rat at 1 mg/kg, iv; assay type: ADME, organism-based; conditions: in vivo
# [22] = target: Sodium channel protein type 5 subunit alpha (Homo sapiens, UniProt Q14524); assay: Inhibition of human Nav1.5 expressed in HEK293 cells by IonWorks Quattro selectivity assay; assay type: cell-based
# [23] = Inhibition of Voltage gated sodium channel-mediated TTX-R current in human DRG neurons by manual patch clamp electrophysiology; conditions: DRG neuron
# [24] = Tmax in rat at 2 mg/kg, po; assay type: ADME, organism-based; conditions: in vivo
# [25] = Oral bioavailability in rat at 2 mg/kg; assay type: ADME, organism-based; conditions: in vivo
# [26] = Half life in rat at 1 mg/kg, iv; assay type: ADME, organism-based; conditions: in vivo
# Rattus norvegicus [27] = assay: Toxicity in Sprague-Dawley rat assessed as effect on vertical or horizontal movement at 250 mg/kg, po single dose; assay type: organism-based; conditions: in vivo
# Procedure, shortened: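 Rats given a single oral dose of 250 mg/kg; horizontal and vertical locomotor movements compared with vehicle-treated controls.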
# [28] = Tmax in rat at 3 mg/kg, po; assay type: ADME, organism-based; conditions: in vivo
# [29] = Plasma clearance in rat at 3 mg/kg, po; assay type: ADME, organism-based
# [30] = Intrinsic clearance in human liver microsomes; assay type: ADME; conditions: read-out: CLH
# [31] = Intrinsic clearance in rat liver microsomes; assay type: ADME; conditions: read-out: CLH
# [32] = Half life in rat at 3 mg/kg, po; assay type: ADME, organism-based; conditions: in vivo
# [33] = target: T2, Sodium channel protein type 2 subunit alpha; assay: Inhibition of human Nav1.2 expressed in SHSY5Y cells assessed as reduction in blue fluorescent signal by VSP-FRET assay; assay type: cell-based, SH-SY5Y
# Rattus norvegicus [34] = assay: Antallodynic effect in Sprague-Dawley rat tibial nerve transection-induced mechanical allodynia model assessed as 50% shift in paw withdrawal threshold in ipsilateral paw at 10 mg/kg, single dose after 1.5 hrs (reference value: 1.7 +/- 0.2 g); assay type: functional
# Procedure, shortened: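 Rat tibial nerve transection neuropathic pain model; mechanical allodynia read as 50% paw withdrawal threshold (g) of the ipsilateral hindpaw. The threshold is taken at baseline and again 1.5 h after a single dose. Data are given as mean ± SEM, with significance set at P < 0.05.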
# [35] = target: T2, Sodium channel protein type 2 subunit alpha; assay: Inhibition of human Nav1.2 expressed in HEK293 cells by IonWorks Quattro selectivity assay; assay type: cell-based
# [36] = Volume of distribution in rat at 2 mg/kg, iv; assay type: ADME, organism-based; conditions: in vivo
# [37] = Oral bioavailability in rat at 5 mg/kg; assay type: ADME, organism-based; conditions: in vivo
# [38] = Plasma clearance in rat at 2 mg/kg, iv; assay type: ADME, organism-based
# [39] = Half life in rat at 2 mg/kg, iv; assay type: ADME, organism-based; conditions: in vivo
# [40] = Half life in rat at 5 mg/kg, po; assay type: ADME, organism-based; conditions: in vivo
# [41] = Plasma clearance in rat at 5 mg/kg, po; assay type: ADME, organism-based
# [42] = Tmax in rat at 5 mg/kg, po; assay type: ADME, organism-based; conditions: in vivo
# Rattus norvegicus [43] = assay: Antallodynic effect in Sprague-Dawley rat spinal nerve injury-induced neuropathic pain model at 10 or 30 mg/kg; assay type: functional, organism-based
compound,measurement,setting,value
Cn1nccc1C(=O)Nc1ccc(-c2ccccc2OC(F)(F)F)c(N)n1,IC50,[1],2.4 µM
CNC(=O)c1ccc(-c2cc(Cl)cc(Cl)c2)c(N)n1,IC50,[1],> 32 µM
CNC(=O)c1ccc(-c2cccc(Cl)c2)c(N)n1,IC50,[1],> 32 µM
CNC(=O)c1ccc(-c2ccccc2Cl)c(N)n1,IC50,[1],> 32 µM
Cc1nocc1C(=O)Nc1ccc(-c2cc(Cl)cc(Cl)c2Cl)c(N)n1,solubility,[2],< 0.1 µg/mL
Cc1nocc1C(=O)Nc1ccc(-c2ccccc2OC(F)(F)F)c(N)n1,CL/F,[3],10 mL/min/kg
same,IC50,[4],10 µM
same,IC50,[5],330 nM
same,bioavailability,[6],63%
same,IC50,[7],10 µM
same,clearance,[8],6.2 mL/min/kg
same,IC50,[9],10 µM
same,IC50,[10],> 30 µM
same,IC50,[1],0.53 µM
same,Tmax,[11],3.5 h
same,Activity,Rattus norvegicus [12],Active
same,IC50,[13],260 nM
same,half-life,[14],582 min
same,Vd,[15],5.3 L/kg
COc1ccc(Cl)c(-c2ccc(NC(=O)c3ccnn3C)nc2N)c1 [PF-04531083],clearance,[16],6.7 mL/min/kg
same,IC50,[5],540 nM
same,IC50,[17],36 µM
same,CL/F,[18],11.4 mL/min/kg
same,IC50,[1],0.7 µM
same,fraction unbound,[19],0.2
same,IC50,[20],37 µM
same,Activity,Rattus norvegicus [12],7.3 g
same,Vd,[21],2.25 L/kg
same,IC50,[22],37 µM
same,IC50,[23],200 nM
same,Tmax,[24],1.3 h
same,IC50,[13],190 nM
same,bioavailability,[25],59%
same,half-life,[26],234 min
same,Activity,Rattus norvegicus [27],Non-toxic
CC(=O)Nc1ccc(-c2cc(Cl)cc(Cl)c2Cl)c(N)n1,Tmax,[28],45 min
same,CL/F,[29],204 mL/min/kg
same,IC50,[1],0.16 µM
same,microsomal CLint,[30],41 µL/min/mg
same,microsomal CLint,[31],29 µL/min/mg
same,half-life,[32],246 min
same,IC50,[33],3.5 µM
CNC(=O)c1ccc(-c2ccc(Cl)cc2)c(N)n1,IC50,[1],> 32 µM
COc1ccc(Cl)c(-c2ccc(NC(=O)c3conc3C)nc2N)c1,IC50,[1],0.5 µM
CNC(=O)c1cnc(N)c(-c2cc(Cl)cc(Cl)c2Cl)c1,IC50,[1],24 µM
same,IC50,[33],6.9 µM
COc1ccc(Cl)cc1-c1ccc(NC(=O)c2ccnn2C)nc1N,IC50,[1],7.4 µM
Cn1nccc1C(=O)Nc1ccc(-c2cc(Cl)cc(Cl)c2Cl)c(N)n1,solubility,[2],< 0.1 µg/mL
same,IC50,[1],0.75 µM
Nc1nnc(-c2cccc(Cl)c2Cl)c(N)n1 [LAMOTRIGINE],IC50,[1],98 µM
same,IC50,[33],17 µM
Cn1nccc1C(=O)Nc1ccc(-c2ccc(F)cc2Cl)c(N)n1,IC50,[1],> 31 µM
CNC(=O)c1ccc(-c2cc(Cl)ccc2Cl)c(N)n1,IC50,[1],12 µM
CC(C)C[C@H](CN)CC(=O)O [PREGABALIN],Activity,Rattus norvegicus [34],5.8 g
Cn1nccc1C(=O)Nc1ccc(-c2ccccc2Cl)c(N)n1,IC50,[1],4.9 µM
Cn1nccc1C(=O)Nc1ccc(-c2cc(Cl)ccc2Cl)c(N)n1,IC50,[1],0.92 µM
CNC(=O)c1ccc(-c2cc(Cl)cc(Cl)c2Cl)c(N)n1,IC50,[35],12.8 µM
same,IC50,[5],440 nM
same,IC50,[17],19 µM
same,Vd,[36],3 L/kg
same,bioavailability,[37],91%
same,IC50,[10],30 µM
same,IC50,[1],2.6 µM
same,IC50,[20],13 µM
same,clearance,[38],11.7 mL/min/kg
same,microsomal CLint,[30],7.1 µL/min/mg
same,IC50,[22],9 µM
same,IC50,[23],310 nM
same,microsomal CLint,[31],< 9 µL/min/mg
same,IC50,[13],190 nM
same,half-life,[39],240 min
same,half-life,[40],276 min
same,CL/F,[41],13.3 mL/min/kg
same,IC50,[33],14 µM
same,Tmax,[42],1 h
same,Activity,Rattus norvegicus [43],Active
COc1ccc(Cl)c(-c2ccc(NC(=O)C(C)C)nc2N)c1,IC50,[1],4 µM

# — ChEMBL document CHEMBL3588833 (ACS Med Chem Lett, 2015)
